Source: ChEMBL document CHEMBL4229446, “Development of Novel Monoamine Oxidase-B (MAO-B) Inhibitors with Reduced Blood-Brain Barrier Permeability for the Potential Management of Noncentral Nervous System (CNS) Diseases” (J Med Chem, 2018)

Tests used:
[1] = Metabolic stability in mouse plasma assessed as parent compound remaining at 5 uM after 4 hrs by UPLC-MS/MS analysis; type: ADME, cell-free; conditions: read-out: Stability
Method in brief: (§1)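 Compound at 5 μM was incubated in mouse or human plasma at 37 °C with shaking. Sampled at 0, 5, 15, 30, 60, 120 and 240 min and stopped with ice-cold acetonitrile/0.1% formic acid containing internal standard. Supernatants analysed by UPLC-MS/MS for parent remaining. Run in triplicate.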

P-gp (MDR1) = experiment: Efflux ratio of apparent permeability in MDCK2-MDR1 cells at 10 uM after 1 hr in absence of P-gp inhibitor verapamil by UPLC-MS/MS analysis; type: ADME, cell-based, Canis lupus familiaris; conditions: dog, MDCK-MDR1
Method in brief: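 MDCK-WT (MEM-α/10% FBS) or MDCK-MDR1 II (DMEM/10% FBS) cells were grown 3 days on 12-well transwells. Integrity was checked by TEER and 100 μM Lucifer yellow. Cells were washed in HBSS/10 mM HEPES. Compound at 10 μM was added apically or basally, in triplicate, ±100 μM verapamil. Receiver sampled at 1 h by UPLC-MS/MS. Efflux ratio = Papp B→A / Papp A→B.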

Mus musculus [2] = experiment: Acute toxicity in C57BL/6 mouse assessed as abnormal clinical signs at […], iv administered as single dose measured after 24 hrs post-injection; type: organism-based; conditions: in vivo
[3] = molecular target: T1, Amine oxidase [flavin-containing] A (Homo sapiens, UniProt P21397); experiment: Inhibition of human recombinant MAO-A expressed in baculovirus infected BTI-TN-5B1-4 insect cells using tyramine as substrate preincubated for 1 hr followed by substrate addition and measured after 30 mins by resazurin dye-based fluorescence assay
T1 sequence (P21397 whole entry): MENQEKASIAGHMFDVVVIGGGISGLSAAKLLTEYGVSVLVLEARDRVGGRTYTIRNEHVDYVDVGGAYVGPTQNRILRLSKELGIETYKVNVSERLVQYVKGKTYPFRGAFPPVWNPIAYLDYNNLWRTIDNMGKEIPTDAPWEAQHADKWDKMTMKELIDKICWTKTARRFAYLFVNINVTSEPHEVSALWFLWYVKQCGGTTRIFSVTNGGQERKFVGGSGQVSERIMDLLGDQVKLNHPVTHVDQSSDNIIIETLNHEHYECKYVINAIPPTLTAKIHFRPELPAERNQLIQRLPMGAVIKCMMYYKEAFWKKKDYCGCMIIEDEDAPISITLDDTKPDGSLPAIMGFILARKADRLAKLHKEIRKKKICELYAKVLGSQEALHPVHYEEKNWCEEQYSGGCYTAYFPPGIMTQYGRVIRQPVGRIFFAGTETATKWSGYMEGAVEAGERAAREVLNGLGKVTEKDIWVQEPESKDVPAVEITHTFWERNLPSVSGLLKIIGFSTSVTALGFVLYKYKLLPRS

[4] = Cmax in C57BL/6 mouse brain at 24.5 mg/kg, sc administered as single dose measured 24 hrs by UPLC-MS/MS analysis; type: ADME, organism-based; parameters: dose 24.5 mg/kg, route subcutaneous
Method in brief: (§2)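 15 animals dosed, 3 sacrificed at each of 1, 2, 4, 6 and 24 h. Plasma and brain homogenate were extracted and quantified by UPLC-MS/MS. Parameters came from noncompartmental analysis. Values above or below the limit of quantification, or undetected, were omitted. Kp = AUClast brain/plasma.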

[5] = Apparent half-life of the terminal disposition phase in C57BL/6 mouse plasma at 24.5 mg/kg, iv administered as single dose measured 24 hrs by UPLC-MS/MS analysis; type: ADME, organism-based; conditions: read-out: t1/2 lambda z (converted)
Method in brief: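 21 animals dosed at 0 min, 3 sacrificed at each of 0, 5, 15, 30 min, 1, 4 and 24 h. Plasma was extracted by protein precipitation with phospholipid removal. Brain was weighed, bead-homogenised in 50 mM ammonium formate and extracted in acidified organic solvent. Quantified by UPLC-MS/MS (MRM). Brain ng/g taken as ng/mL. Parameters came from noncompartmental analysis. Kp = AUClast brain/plasma.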

Mus musculus [6] = experiment: Acute toxicity in C57BL/6 mouse assessed as abnormal clinical signs at […], po administered as single dose measured after 24 hrs post-injection; type: organism-based; conditions: in vivo
[7] = Metabolic stability in cryopreserved mouse hepatocytes assessed as parent compound remaining at 1 uM after 60 mins by UPLC-MS/MS analysis; type: ADME, cell-based, Hepatocyte; conditions: read-out: Stability
[8] = Metabolic stability in human plasma assessed as parent compound remaining at 5 uM after 4 hrs by UPLC-MS/MS analysis; type: ADME, cell-free; conditions: read-out: Stability; method in brief: as §1
[9] = Tmax in C57BL/6 mouse brain at 24.5 mg/kg, po administered as single dose measured 24 hrs by UPLC-MS/MS analysis; type: ADME, organism-based
Method in brief: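 Brain portion homogenised in 50 mM ammonium formate with beads, acidified organic extraction, UPLC-MS/MS. ng/g read as ng/mL. Noncompartmental analysis; values above or below quantification limit, or undetected, excluded.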

[10] = Metabolic stability in human liver microsomes assessed as parent compound remaining at 1 uM after 60 mins by UPLC-MS/MS analysis; type: ADME, microsome; conditions: liver microsomes, read-out: Stability
Method in brief: (§3)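 Compound at 1 μM with 0.5 mg/mL mouse or human liver microsomes in 100 mM potassium phosphate pH 7.4, 3.3 mM MgCl2, 1 mM NADPH, at 37 °C. Started with NADPH; minus-NADPH control run. Stopped at 0, 5, 15, 30, 45 and 60 min with acetonitrile/formic acid plus internal standard. Parent remaining by UPLC-MS/MS, in triplicate.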

[11] = Metabolic stability in mouse liver microsomes assessed as parent compound remaining at 1 uM after 60 mins in presence of NADPH by UPLC-MS/MS analysis; type: ADME, microsome; conditions: read-out: Stability; method in brief: as §3
Mus musculus [12] = experiment: Acute toxicity in C57BL/6 mouse assessed as abnormal clinical signs at […], sc administered as single dose measured after 24 hrs post-injection; type: organism-based; conditions: in vivo
[13] = Efflux ratio of apparent permeability in MDCK-WT cells at 10 uM after 1 hr in absence of P-gp inhibitor verapamil by UPLC-MS/MS analysis; conditions: dog
[14] = AUClast in C57BL/6 mouse brain at 24.5 mg/kg, po administered as single dose measured 24 hrs by UPLC-MS/MS analysis; type: ADME, organism-based; parameters: dose 24.5 mg/kg, route oral, time 0 - last; method in brief: as §2
[15] = Ratio of AUClast in brain to plasma in C57BL/6 mouse at 24.5 mg/kg, po administered as single dose measured 24 hrs by UPLC-MS/MS analysis; type: ADME, organism-based; method in brief: as §2
[16] = Tmax in C57BL/6 mouse plasma at 23.4 mg/kg, sc administered as single dose measured 24 hrs by UPLC-MS/MS analysis; type: ADME, organism-based
Method in brief: (§4)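 15 animals dosed, 3 killed at each of 1, 2, 4, 6 and 24 h. Plasma and brain homogenate (ammonium formate, acidified organic extraction) assayed by UPLC-MS/MS, brain ng/g taken as ng/mL. Noncompartmental parameters exclude values above/below quantification limit or undetected. Kp = AUClast brain/plasma.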

[17] = Apparent half-life of the terminal disposition phase in C57BL/6 mouse brain at 23.4 mg/kg, sc administered as single dose measured 24 hrs by UPLC-MS/MS analysis; type: ADME, organism-based; conditions: read-out: t1/2 lambda z (converted); method in brief: as §4

Row | SMILES | remaining at 4 h, 5 µM [1] [%] | efflux ratio at 1 h, 10 µM (P-gp (MDR1)) | Activity (Mus musculus [2]) | IC50 [3] [µM] | Cmax [4] [ng/mL] | half-life [5] [h] | Activity (Mus musculus [6]) | remaining at 1 h, 1 µM [7] [%] | remaining at 4 h, 5 µM [8] [%] | Tmax [9] [h] | remaining at 1 h, 1 µM [10] [%] | remaining at 1 h, 1 µM [11] [%] | Activity (Mus musculus [12]) | efflux ratio at 1 h, 10 µM [13] | AUC(0-t) at 24 h [14] [ng·h/mL] | Kp at 24 h [15] | Tmax [16] [h] | half-life [17] [h]
1 | C[C@H](Cc1ccc(OCc2ccc(Br)c(Cl)c2)cc1)N(C)CC(=O)O | ≥ 75 | 2.12 | Non-Toxic | > 50 | 806 | 3.93 | Non-Toxic | ≥ 90 | ≥ 75 | 6 | ≥ 90 | 93.4 | Non-Toxic | 1.33 | 12600 | 0.12 | – | –
2 | CN(CC(=O)O)[C@H](CC#N)Cc1ccc(OCc2ccc(Cl)c(Cl)c2)cc1 | ≥ 75 | 1.14 | Non-Toxic | 126 | – | – | Non-Toxic | 64 | ≥ 75 | – | ≥ 90 | 39 | Non-Toxic | 1.07 | – | – | 1 | 1.07
